Measurements taken from ChEMBL document CHEMBL4725345, “DFG-1 Residue Controls Inhibitor Binding Mode and Affinity, Providing a Basis for Rational Design of Kinase Inhibitor Selectivity” (J Med Chem, 2020).

Key:
[1] = biological target: Dual specificity protein kinase CLK4 (Homo sapiens, UniProt Q9HAZ1); conditions: dose 10.0 µM, time 10.0 min
[2] = biological target: Bone morphogenetic protein receptor type-1B (Homo sapiens) (UniProt O00238); assay: Binding affinity to BMPR1B (unknown origin) assessed as change in melting temperature at 10 uM incubated for 10 mins using SYPRO orange dye by RT-PCR-based fluorescence assay
Bone morphogenetic protein receptor type-1B (Homo sapiens), sequence (O00238 whole entry, the tested form may be a part): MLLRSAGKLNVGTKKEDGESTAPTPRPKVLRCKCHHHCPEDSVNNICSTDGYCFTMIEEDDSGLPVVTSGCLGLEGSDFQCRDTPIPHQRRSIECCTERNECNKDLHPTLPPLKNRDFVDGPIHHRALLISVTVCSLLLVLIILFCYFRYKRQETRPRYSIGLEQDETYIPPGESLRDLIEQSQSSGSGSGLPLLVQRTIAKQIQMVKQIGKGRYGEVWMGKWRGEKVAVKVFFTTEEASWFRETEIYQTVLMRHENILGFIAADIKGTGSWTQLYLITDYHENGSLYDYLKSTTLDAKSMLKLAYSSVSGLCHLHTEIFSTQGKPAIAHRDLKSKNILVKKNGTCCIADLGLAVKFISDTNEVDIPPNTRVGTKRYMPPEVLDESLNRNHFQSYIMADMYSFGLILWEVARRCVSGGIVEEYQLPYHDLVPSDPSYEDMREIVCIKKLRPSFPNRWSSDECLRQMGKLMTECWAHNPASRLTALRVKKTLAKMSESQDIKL
Outline: (§1)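 Recombinant kinase domain at 2 μM in 10 mM HEPES pH 7.5, 500 mM NaCl, mixed with 10 μM inhibitor for 10 min at room temperature; SYPRO orange added at 1:1000; temperature-dependent unfolding fluorescence read on a real-time PCR instrument; Tm shift derived by a previously described method.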

[3] = biological target: Activin receptor type-2B (Homo sapiens) (UniProt Q13705); assay: Binding affinity to ACTR2B (unknown origin) assessed as change in melting temperature at 10 uM incubated for 10 mins using SYPRO orange dye by RT-PCR-based fluorescence assay
Outline: as §1

[4] = biological target: Dual specificity protein kinase CLK1 (Homo sapiens, UniProt P49759); conditions: dose 10.0 µM, time 10.0 min
Dual specificity protein kinase CLK1, sequence (P49759 whole entry, looked up): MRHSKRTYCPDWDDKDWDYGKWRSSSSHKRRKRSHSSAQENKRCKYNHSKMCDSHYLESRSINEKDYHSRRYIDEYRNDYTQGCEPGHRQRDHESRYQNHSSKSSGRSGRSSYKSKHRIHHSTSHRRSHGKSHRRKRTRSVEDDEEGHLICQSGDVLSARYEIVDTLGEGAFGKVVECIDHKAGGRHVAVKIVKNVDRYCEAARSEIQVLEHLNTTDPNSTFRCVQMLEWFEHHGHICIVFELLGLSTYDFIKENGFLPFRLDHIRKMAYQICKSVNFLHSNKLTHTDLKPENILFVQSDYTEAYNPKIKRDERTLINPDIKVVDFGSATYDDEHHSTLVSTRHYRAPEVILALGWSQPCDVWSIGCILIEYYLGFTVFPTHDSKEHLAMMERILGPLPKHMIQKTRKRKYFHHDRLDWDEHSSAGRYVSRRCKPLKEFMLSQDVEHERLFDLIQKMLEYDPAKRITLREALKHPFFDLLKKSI

[5] = biological target: Bone morphogenetic protein receptor type-1A (Homo sapiens) (UniProt P36894); assay: Binding affinity to BMPR1A (unknown origin) assessed as change in melting temperature at 10 uM incubated for 10 mins using SYPRO orange dye by RT-PCR-based fluorescence assay
Outline: as §1

[6] = biological target: T1, Dual specificity tyrosine-phosphorylation-regulated kinase 2 (Homo sapiens) (UniProt Q92630); assay: Binding affinity to DYRK2 (unknown origin) assessed as change in melting temperature at 10 uM incubated for 10 mins using SYPRO orange dye by RT-PCR-based fluorescence assay
T1 sequence (whole entry): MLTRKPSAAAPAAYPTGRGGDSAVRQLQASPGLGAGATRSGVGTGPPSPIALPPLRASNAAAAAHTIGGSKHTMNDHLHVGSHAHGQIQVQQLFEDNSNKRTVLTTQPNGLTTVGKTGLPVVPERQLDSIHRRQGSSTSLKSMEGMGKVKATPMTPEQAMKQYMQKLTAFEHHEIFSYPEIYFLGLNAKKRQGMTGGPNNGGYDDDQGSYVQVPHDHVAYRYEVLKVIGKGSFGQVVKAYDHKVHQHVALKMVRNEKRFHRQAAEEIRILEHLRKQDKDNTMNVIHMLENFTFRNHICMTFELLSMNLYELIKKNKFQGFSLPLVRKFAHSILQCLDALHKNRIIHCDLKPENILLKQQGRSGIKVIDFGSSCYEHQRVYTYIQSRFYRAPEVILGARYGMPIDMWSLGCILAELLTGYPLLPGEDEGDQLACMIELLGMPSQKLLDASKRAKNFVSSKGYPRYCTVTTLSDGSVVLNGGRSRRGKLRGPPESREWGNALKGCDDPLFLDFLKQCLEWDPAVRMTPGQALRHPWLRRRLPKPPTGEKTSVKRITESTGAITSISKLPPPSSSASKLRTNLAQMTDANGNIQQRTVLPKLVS
Outline: as §1

[7] = biological target: Cyclin-G-associated kinase (Homo sapiens) (UniProt O14976); assay: Binding affinity to GAK (unknown origin) assessed as change in melting temperature at 10 uM incubated for 10 mins using SYPRO orange dye by RT-PCR-based fluorescence assay
Cyclin-G-associated kinase (Homo sapiens), sequence (O14976 whole entry): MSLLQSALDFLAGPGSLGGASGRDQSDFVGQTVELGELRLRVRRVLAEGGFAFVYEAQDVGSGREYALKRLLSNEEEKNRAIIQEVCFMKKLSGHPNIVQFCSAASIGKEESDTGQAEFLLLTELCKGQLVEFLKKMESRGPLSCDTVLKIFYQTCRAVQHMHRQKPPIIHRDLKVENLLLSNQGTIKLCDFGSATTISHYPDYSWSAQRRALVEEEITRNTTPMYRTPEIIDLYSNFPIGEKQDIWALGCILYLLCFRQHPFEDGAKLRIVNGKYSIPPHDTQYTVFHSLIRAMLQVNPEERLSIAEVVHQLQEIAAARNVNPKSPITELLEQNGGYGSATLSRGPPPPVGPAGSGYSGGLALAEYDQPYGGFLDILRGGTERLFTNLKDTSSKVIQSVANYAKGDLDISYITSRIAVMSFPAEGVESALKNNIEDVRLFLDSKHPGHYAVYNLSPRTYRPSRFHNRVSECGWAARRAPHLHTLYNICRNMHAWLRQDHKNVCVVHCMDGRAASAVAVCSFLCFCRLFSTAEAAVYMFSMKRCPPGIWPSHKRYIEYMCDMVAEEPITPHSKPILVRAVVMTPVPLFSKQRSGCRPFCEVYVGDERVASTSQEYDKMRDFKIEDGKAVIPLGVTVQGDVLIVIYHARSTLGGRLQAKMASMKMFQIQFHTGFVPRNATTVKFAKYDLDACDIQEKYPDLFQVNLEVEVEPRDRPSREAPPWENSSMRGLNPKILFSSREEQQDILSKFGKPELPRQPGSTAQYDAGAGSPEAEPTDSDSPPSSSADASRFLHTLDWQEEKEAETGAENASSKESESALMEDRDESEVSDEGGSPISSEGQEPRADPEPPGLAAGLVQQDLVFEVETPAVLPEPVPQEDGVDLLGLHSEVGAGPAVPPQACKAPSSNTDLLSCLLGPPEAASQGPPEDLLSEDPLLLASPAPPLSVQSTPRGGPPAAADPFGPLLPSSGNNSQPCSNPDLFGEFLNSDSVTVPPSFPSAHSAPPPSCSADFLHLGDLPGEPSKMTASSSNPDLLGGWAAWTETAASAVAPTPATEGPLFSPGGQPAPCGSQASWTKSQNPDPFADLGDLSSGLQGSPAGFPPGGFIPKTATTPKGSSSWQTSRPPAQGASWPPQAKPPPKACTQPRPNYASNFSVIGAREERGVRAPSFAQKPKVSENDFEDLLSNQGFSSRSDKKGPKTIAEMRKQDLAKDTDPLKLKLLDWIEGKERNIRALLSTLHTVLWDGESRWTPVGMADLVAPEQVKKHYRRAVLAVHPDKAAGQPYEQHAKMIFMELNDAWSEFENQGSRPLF
Outline: as §1

[8] = biological target: Serine/threonine-protein kinase 17B (Homo sapiens) (UniProt O94768); assay: Binding affinity to DRAK2 (unknown origin) assessed as change in melting temperature at 10 uM incubated for 10 mins using SYPRO orange dye by RT-PCR-based fluorescence assay
Outline: as §1

[9] = biological target: Activin receptor type-1-like (Homo sapiens) (UniProt P37023); assay: Binding affinity to ACVRL1 (unknown origin) assessed as change in melting temperature at 10 uM incubated for 10 mins using SYPRO orange dye by RT-PCR-based fluorescence assay
Activin receptor type-1-like (Homo sapiens), sequence (P37023 whole entry): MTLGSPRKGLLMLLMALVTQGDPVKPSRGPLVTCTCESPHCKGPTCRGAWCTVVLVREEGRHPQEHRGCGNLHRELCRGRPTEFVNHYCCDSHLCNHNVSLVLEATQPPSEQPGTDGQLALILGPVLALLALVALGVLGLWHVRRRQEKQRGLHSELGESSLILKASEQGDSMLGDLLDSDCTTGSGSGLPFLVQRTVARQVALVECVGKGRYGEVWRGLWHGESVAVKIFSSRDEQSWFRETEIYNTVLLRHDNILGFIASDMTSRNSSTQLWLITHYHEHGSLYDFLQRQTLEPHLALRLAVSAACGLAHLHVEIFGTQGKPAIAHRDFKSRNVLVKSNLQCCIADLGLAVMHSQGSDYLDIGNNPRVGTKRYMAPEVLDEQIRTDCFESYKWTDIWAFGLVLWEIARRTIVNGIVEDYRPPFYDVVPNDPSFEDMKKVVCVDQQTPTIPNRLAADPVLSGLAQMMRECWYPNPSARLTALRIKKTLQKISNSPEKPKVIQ
Outline: as §1

Homo sapiens = species on record: Homo sapiens; assay: Binding affinity to RSK4B (unknown origin) assessed as change in melting temperature at 10 uM incubated for 10 mins using SYPRO orange dye by RT-PCR-based fluorescence assay
Outline: as §1

[10] = biological target: Tyrosine-protein kinase JAK1 (Homo sapiens) (UniProt P23458); assay: Binding affinity to JAK1 (unknown origin) assessed as change in melting temperature at 10 uM incubated for 10 mins using SYPRO orange dye by RT-PCR-based fluorescence assay
Outline: as §1

[11] = biological target: Bone morphogenetic protein receptor type-2 (Homo sapiens) (UniProt Q13873); assay: Binding affinity to BMPR2 (unknown origin) assessed as change in melting temperature at 10 uM incubated for 10 mins using SYPRO orange dye by RT-PCR-based fluorescence assay
Bone morphogenetic protein receptor type-2 (Homo sapiens), sequence (Q13873 whole entry): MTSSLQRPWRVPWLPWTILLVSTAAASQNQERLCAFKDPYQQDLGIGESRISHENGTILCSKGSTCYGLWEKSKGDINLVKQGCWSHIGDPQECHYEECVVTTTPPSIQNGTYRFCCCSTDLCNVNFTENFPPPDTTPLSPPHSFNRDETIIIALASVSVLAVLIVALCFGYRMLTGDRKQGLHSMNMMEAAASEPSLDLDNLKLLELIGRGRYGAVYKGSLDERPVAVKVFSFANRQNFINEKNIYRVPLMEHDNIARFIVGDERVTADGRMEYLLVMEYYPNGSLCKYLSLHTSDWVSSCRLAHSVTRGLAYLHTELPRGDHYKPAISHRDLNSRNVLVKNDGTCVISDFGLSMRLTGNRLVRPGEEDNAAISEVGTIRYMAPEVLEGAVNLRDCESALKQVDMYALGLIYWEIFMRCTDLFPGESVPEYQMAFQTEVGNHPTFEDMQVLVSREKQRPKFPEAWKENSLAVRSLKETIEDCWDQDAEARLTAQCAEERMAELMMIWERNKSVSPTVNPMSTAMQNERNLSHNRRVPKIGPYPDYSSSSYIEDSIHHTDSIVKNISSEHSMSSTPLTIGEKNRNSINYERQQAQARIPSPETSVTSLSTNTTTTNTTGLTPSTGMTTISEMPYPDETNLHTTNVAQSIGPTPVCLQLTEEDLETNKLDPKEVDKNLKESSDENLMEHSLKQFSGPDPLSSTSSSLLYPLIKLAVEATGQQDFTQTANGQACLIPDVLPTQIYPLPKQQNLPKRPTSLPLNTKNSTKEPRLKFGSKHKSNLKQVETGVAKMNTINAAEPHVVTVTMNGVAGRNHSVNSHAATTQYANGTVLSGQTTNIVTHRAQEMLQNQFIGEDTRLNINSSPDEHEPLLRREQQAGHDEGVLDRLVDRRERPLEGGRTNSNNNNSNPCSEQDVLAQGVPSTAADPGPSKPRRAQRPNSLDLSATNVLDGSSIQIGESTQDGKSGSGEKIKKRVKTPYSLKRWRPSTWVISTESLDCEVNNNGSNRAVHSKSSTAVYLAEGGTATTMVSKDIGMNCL
Outline: as §1

[12] = biological target: Activin receptor type-1B (Homo sapiens) (UniProt P36896); assay: Binding affinity to ACVR1B (unknown origin) assessed as change in melting temperature at 10 uM incubated for 10 mins using SYPRO orange dye by RT-PCR-based fluorescence assay
Activin receptor type-1B (Homo sapiens), sequence (P36896 whole entry): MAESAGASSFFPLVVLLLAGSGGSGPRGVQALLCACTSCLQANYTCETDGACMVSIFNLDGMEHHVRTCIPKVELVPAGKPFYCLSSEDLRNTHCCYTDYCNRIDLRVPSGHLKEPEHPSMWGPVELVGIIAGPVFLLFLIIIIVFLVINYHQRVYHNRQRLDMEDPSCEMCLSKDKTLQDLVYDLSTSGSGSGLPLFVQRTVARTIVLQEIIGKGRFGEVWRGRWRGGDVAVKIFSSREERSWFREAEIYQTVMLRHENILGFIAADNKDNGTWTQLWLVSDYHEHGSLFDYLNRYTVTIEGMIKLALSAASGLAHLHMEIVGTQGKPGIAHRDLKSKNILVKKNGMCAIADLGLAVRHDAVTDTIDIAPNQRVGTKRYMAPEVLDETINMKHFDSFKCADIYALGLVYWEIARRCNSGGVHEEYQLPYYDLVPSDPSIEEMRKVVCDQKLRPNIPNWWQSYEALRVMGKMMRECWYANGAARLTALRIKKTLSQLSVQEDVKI
Outline: as §1

[13] = biological target: Glycogen synthase kinase-3 beta (Homo sapiens) (UniProt P49841); assay: Binding affinity to GSK3B (unknown origin) assessed as change in melting temperature at 10 uM incubated for 10 mins using SYPRO orange dye by RT-PCR-based fluorescence assay
Outline: as §1

[14] = biological target: T2, Serine/threonine-protein kinase haspin (Homo sapiens) (UniProt Q8TF76); assay: Binding affinity to haspin (unknown origin) assessed as change in melting temperature at 10 uM incubated for 10 mins using SYPRO orange dye by RT-PCR-based fluorescence assay
T2 sequence (whole entry): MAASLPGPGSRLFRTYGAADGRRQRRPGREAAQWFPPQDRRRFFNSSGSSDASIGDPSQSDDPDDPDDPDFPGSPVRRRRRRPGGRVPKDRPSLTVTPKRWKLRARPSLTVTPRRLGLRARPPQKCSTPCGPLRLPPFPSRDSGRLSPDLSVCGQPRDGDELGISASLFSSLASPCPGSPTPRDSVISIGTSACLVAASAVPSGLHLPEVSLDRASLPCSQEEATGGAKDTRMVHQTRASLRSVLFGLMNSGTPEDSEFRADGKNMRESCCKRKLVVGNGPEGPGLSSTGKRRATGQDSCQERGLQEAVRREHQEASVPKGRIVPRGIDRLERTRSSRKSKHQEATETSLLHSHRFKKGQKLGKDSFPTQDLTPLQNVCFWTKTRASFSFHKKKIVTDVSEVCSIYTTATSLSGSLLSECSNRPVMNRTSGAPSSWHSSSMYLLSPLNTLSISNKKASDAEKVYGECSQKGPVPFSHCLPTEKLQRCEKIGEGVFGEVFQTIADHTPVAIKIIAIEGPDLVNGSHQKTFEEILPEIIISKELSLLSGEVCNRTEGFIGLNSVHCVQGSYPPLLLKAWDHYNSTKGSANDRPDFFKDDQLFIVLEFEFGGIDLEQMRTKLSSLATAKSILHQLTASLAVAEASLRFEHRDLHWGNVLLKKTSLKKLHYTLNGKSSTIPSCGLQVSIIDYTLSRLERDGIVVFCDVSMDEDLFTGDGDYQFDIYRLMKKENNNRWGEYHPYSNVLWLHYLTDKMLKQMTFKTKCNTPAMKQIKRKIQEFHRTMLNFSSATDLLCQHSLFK
Outline: as §1

Dual specificity protein kinase CLK4, sequence (Q9HAZ1 whole entry, looked up): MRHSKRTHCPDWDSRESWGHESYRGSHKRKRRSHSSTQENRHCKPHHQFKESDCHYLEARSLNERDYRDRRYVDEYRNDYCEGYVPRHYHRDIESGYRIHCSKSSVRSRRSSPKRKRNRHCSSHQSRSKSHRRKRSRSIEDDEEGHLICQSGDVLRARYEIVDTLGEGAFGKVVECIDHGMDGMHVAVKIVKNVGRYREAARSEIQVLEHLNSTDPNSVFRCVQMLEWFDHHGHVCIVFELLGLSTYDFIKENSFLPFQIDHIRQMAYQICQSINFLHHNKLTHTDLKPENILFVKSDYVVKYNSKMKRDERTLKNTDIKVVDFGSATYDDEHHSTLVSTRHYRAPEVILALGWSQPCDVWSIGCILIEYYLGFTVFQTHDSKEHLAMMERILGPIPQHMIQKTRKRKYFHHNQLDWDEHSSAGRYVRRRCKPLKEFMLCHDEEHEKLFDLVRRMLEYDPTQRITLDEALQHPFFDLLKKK

ΔTm [1]: > 6 °C
ΔTm [2]: > 6 °C
ΔTm [3]: > 6 °C
ΔTm [4]: > 4 °C
ΔTm [5]: > 6 °C
ΔTm [6]: > 4 °C
ΔTm [7]: > 6 °C
ΔTm [8]: > 4 °C
ΔTm [9]: > 6 °C
ΔTm (Homo sapiens): > 4 °C
ΔTm [10]: > 6 °C
ΔTm [11]: > 6 °C
ΔTm [12]: > 6 °C
ΔTm [13]: > 4 °C
ΔTm [14]: > 6 °C
SMILES: CC(=O)c1cccc(-c2cnc3ccc(NCC4CC4)nn23)c1
